mABHD4 FP = inhibitors of mouse ABHD4. inhibition, % at 8.92 µM. 370,000 tested, 0.54% active. AID 720543. purified mABHD4, FP-Rh probe fluorescence polarization;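 active = inhibition exceeding the mean over every tested compound plus 3 SD, cut at about 30% in these data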
Target sequence (Q8VD66 whole entry, looked up): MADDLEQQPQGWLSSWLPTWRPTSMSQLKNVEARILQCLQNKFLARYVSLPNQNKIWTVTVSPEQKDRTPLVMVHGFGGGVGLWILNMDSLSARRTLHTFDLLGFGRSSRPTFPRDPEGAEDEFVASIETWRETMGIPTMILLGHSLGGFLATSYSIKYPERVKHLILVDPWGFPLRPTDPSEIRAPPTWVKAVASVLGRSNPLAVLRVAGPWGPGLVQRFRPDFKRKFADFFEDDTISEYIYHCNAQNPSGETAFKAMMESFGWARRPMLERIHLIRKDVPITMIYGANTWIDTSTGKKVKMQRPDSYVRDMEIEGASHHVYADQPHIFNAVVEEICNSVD
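assay system = mABHD4 protein | compound dosing = single nominal dose of 8.92 µM, 0.89% DMSO final | read-out basis = percent inhibition of probe binding, normalized to plate controls | schedule = Enzyme–compound pre-incubation 45 min, then probe 60 min, both 25 °C | detection = fluorescence polarization, excitation 525 nm, emission 598 nm, BODIPY TMR filters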
rCAG binder = molecules binding r(CAG) RNA repeats; r(CAG) RNA repeat, TO-PRO-1 dye displacement fluorescence; inhibition, % at 3 µM; 370,000 tested, 1.3% active; AID 651821;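 active = inhibition above the plate cutoff, the mean of all test compounds on that plate plus 3 SD, cut at about 35% in these data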;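 note: higher means more dye released from RNA so lower well fluorescence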
LEDGF integ inh = blocks HIV-1 LEDGF/p75-dependent DNA integration; TR-FRET IN-LEDGF/p75 DNA integration, Eu/Cy5; 370,000 tested, 0.64% active; inhibition, % at 3.7 µM;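 active = inhibition above the screen-wide mean plus 3 SD, cut at about 13% in these data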;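 note: signal is the Cy5 over europium emission ratio at 671 and 618 nm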
DAGLB inh = blocks human DAGLB lipase activity. 340,000 tested, 0.059% active. HEK293T DAGLB membrane lysate, EnzChek fluorogenic substrate. Q8NCG7. inhibition, % at 5.17 µM; in the data active = inhibition above about 34%
PRMT1 FP inh = PRMT1 (human) inhibition, primary screen. Q99873. recombinant PRMT1, activity-based probe fluorescence polarization. inhibition, % at 2.79 µM. 370,000 tested, 1.3% active;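 active = inhibition above about 21% made by adding two undisclosed values, limit read from the data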
Target sequence (Q99873 whole entry, looked up): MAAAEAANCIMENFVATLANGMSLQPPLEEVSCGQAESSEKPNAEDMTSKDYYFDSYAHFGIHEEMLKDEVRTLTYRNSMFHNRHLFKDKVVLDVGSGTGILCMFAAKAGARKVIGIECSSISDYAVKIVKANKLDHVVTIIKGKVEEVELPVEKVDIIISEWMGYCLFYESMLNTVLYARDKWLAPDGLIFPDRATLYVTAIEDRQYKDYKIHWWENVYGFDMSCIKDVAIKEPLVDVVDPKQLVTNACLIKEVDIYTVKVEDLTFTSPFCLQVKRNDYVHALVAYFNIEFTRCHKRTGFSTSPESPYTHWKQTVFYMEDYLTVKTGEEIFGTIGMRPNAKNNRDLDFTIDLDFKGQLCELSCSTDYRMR
HTRA1 inh = HTRA1 (human) protease inhibition. Q92743. recombinant HTRA1, FP-rhodamine activity-based probe, fluorescence polarization. inhibition, % at 5.96 µM. 340,000 tested, 0.5% active. AID 504803; in the data active = inhibition above about 36%
HTRA1 conf = HTRA1 (human) inhibition, confirmation. shares compounds with HTRA1 inh. recombinant HTRA1, FP-rhodamine activity-based probe, fluorescence polarization. inhibition, % at 5.96 µM. 1,600 tested, 66% active. AID 540248;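 active = mean inhibition over three repeats above a set limit taken from the earlier primary screen, cut at about 37% in these data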;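 note: inhibitors block probe binding so polarization drops and inhibition rises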
Of the large screens only hits and unclear results are named; the others gave an inactive call (follow-up assays come after a bar, where shown). Hits are enriched below; roughly 3.2% of the tested compounds scored in any of these assays.

CCN(CC)CCn1c2ccccc2c(=O)c2c(O)ccc(O)c21	mABHD4 FP 33, HTRA1 inh 55 | HTRA1 conf 48
Cc1cc2ccccc2n1CCNC(=O)COc1ccccc1	HTRA1 inh 49 | HTRA1 conf inactive
C/C(=N/Nc1ccc([N+](=O)[O-])cc1)c1c[nH]c2ccccc12	HTRA1 inh 45.8 | HTRA1 conf 81.2
Cc1ccc(-n2c(C)cc(-c3csc(N)n3)c2C)cc1	HTRA1 inh 52 | HTRA1 conf 50
Cc1ccccc1OCCC(=O)OCC(=O)N1CCN(S(=O)(=O)c2ccc(Cl)cc2)CC1	none
CC(C)(C)n1cnc2cc(NCc3ccccc3O)ccc21	HTRA1 inh 46 | HTRA1 conf inactive
Cc1ccc(-c2cc(-c3nnc(SCC(=O)NC4CCCCC4)n3N)[nH]n2)cc1	none (no result: DAGLB inh, HTRA1 inh)
O=[N+]([O-])c1cc(F)c2cccnc2c1O	HTRA1 inh 54.8 | HTRA1 conf 48.4
O=C(CCCCC(=O)NCCCc1ccccc1)NCCCc1ccccc1	none
Cc1ccc(N(CC(=O)Nc2cc(C)cc(C)c2)S(=O)(=O)c2c(C)noc2C)cc1	none
O=C(Nc1cccnc1)c1cc(-c2cccnc2)nc2ccc(Br)cc12	none
O=C(N/N=C/c1ccc(O)cc1)NC12CC3CC(CC(C3)C1)C2	none
Cn1c(N/N=C/c2c[nH]c3ccccc23)nc2ccccc21	HTRA1 inh 46 | HTRA1 conf inactive
Cc1ccc(-c2nn(-c3ccccc3)cc2C(=O)N2CCOCC2)cc1	HTRA1 inh 36 | HTRA1 conf inactive
COc1cc(/C=N/Nc2ccc(Cl)cc2)ccc1OC(=O)c1cccs1	HTRA1 inh 47 | HTRA1 conf 68
CCCOc1ccc(N2C(=O)CC(NCc3cccnc3)C2=O)cc1 (stereo unspecified)	none
CC(=NNc1nc2ccccc2o1)c1cc2ccccc2cn1	HTRA1 inh 56 | HTRA1 conf 70
CCCCNC(=O)Cn1nc(-c2ccc(C)cc2)ccc1=O	none (no result: mABHD4 FP, rCAG binder, LEDGF integ inh, PRMT1 FP inh)
N#C/C(=C/c1ccc(N2CCCCC2)o1)C(=O)Nc1ccc2ccccc2c1	HTRA1 inh 37 | HTRA1 conf 40
O=C(CN1CCN(S(=O)(=O)c2ccc(Br)cc2)CC1)c1ccc(O)c(O)c1	LEDGF integ inh 42.0, HTRA1 inh 37.3 | HTRA1 conf 38.7
Cc1c2c(=O)n(-c3nc4ccccc4s3)nc-2cc(O)n1Cc1ccccc1	HTRA1 inh 47 (no result: mABHD4 FP, rCAG binder, LEDGF integ inh, PRMT1 FP inh) | HTRA1 conf 57
COc1ccc(Cl)cc1S(=O)(=O)N1CCN(C(=O)CSc2nc3ccccc3nc2N2CCCC2)CC1	none (no result: DAGLB inh, HTRA1 inh)
C#CCn1cc(/C=N/Nc2nc3ccccc3[nH]2)c2ccccc21	HTRA1 inh 43 | HTRA1 conf 45
COc1ccc(Cl)cc1NS(=O)(=O)c1cccc(C(=O)NC2CCN(Cc3ccccc3)CC2)c1	none
c1ccc(-c2nn3c(Cn4cnc5ccccc54)nnc3s2)cc1	none
O=C(NC(Nc1nc2ccccc2s1)(C(F)(F)F)C(F)(F)F)c1ccccc1	none
O=C(N/N=C/c1c(O)ccc2ccccc12)c1ccc[n+](CCO)c1	HTRA1 inh 52 | HTRA1 conf 50
COc1ccc(OC)c(-c2c3cc(O)c(=O)cc-3oc3cc(O)c(O)cc23)c1	HTRA1 inh 85 (no result: mABHD4 FP, rCAG binder, LEDGF integ inh, PRMT1 FP inh) | HTRA1 conf 90
COC(=O)c1c(NC(=O)CN2CCN(c3ccccc3)CC2)c2c(C)cccc2n1C	none
Oc1ccccc1/C=N/NC(=S)NC1CC2CC1C1C=CCC21 (stereo unspecified)	HTRA1 inh 37 | HTRA1 conf inactive
Cc1[nH]c2ccccc2c1/C=N/Nc1ccccn1	none (no result: DAGLB inh, HTRA1 inh)
O=C(C[C@H]1C/C=C/CC[C@H](Cc2ccc(F)cc2)C(=O)O[C@H](c2ccccc2)CNC1=O)NCCO	none
O=S(=O)(O)c1cccc2c(N=Nc3ccc(O)c4ncccc34)cccc12	HTRA1 inh 71 (no result: mABHD4 FP, rCAG binder, LEDGF integ inh, PRMT1 FP inh) | HTRA1 conf 75
CC(=O)Nc1ccc2c(c1)C(=O)c1ccccc1C2=O	none
CC(=O)Nc1ccc(S(=O)(=O)NC2=C(N3CCN(c4ccc(F)cc4)CC3)C(=O)c3ccccc3C2=O)cc1	HTRA1 inh 55 | HTRA1 conf 71
COC(=O)c1ccc(CSc2nc3ccc(Cl)cc3[nH]2)o1	none
CC(OC(=O)/C(C#N)=C/c1ccc(N(C)C)cc1)C(=O)N(C)Cc1ccccc1 (stereo unspecified)	none
CCCCC(=O)NC(c1cccs1)c1cc(Cl)c2cccnc2c1O (stereo unspecified)	HTRA1 inh 55 | HTRA1 conf 55
CCC(=O)Nc1nnc(S(=O)(=O)N(C)Cc2ccco2)s1	none
CCC(=O)Nc1nnc(/C=C/c2ccccc2)s1	none
O=C(O)C1Nc2ccc(Br)cc2C2C=CCC12 (stereo unspecified)	HTRA1 inh 75 (no result: mABHD4 FP, rCAG binder, LEDGF integ inh, PRMT1 FP inh) | HTRA1 conf 69
Cc1ccc(CNc2ncc(-c3ccc4c(c3)OCO4)n2C)cc1	none
Cc1ccc2ccc(C(Nc3ccccc3)c3ccccc3)c(O)c2n1 (stereo unspecified)	none (no result: DAGLB inh, HTRA1 inh)
O=C(Oc1c(CN2CCOCC2)cc(Cl)c2cccnc12)c1ccccc1F	HTRA1 inh 40.9 | HTRA1 conf inactive
CCc1cc(C(=O)Nc2nc(-c3ccccn3)cs2)sc1C	HTRA1 inh 36.9 | HTRA1 conf inactive
Fc1c(F)c(F)c(N/N=C/c2c[nH]c3ccccc23)c(F)c1F	HTRA1 inh 43 | HTRA1 conf 42
CCCc1cc(=O)[nH]c(SCC(=O)NC2CCCc3ccccc32)n1 (stereo unspecified)	none
O=C(Oc1c(CN2CCOCC2)cc(Cl)c2cccnc12)c1ccccc1	HTRA1 inh 36.7 | HTRA1 conf inactive
Cc1nn(-c2ccccc2)c2c1C(c1cccs1)C(C#N)=C(N)O2 (stereo unspecified)	none (no result: mABHD4 FP, rCAG binder, LEDGF integ inh, PRMT1 FP inh)
O=C(O)c1ccc2c(c1)[C@@H]1C=CC[C@@H]1[C@H](c1ccccn1)N2	mABHD4 FP 70, rCAG binder 82, LEDGF integ inh 95, PRMT1 FP inh 70, HTRA1 inh 47 | HTRA1 conf inactive
Cc1nn(-c2cc(C)c3ccccc3n2)c2c1C1C(C2)C1(C)C (stereo unspecified)	none
Cc1ccccc1N(Cc1cc(=O)[nH]c2ccccc12)C(=O)CCl	none
CCCCn1c(/C=N/Nc2nc3ccccc3[nH]2)nc2ccccc21	HTRA1 inh 41 | HTRA1 conf 59
O=C(NC1CCCCC1)C(c1ccc(O)c(O)c1)N(C(=O)Cn1nnc2ccccc21)c1cccc(O)c1 (stereo unspecified)	HTRA1 inh 47 | HTRA1 conf 49
CCCCCCCCCCCCCCCCn1cc[n+](CC(C)=O)c1	HTRA1 inh 72 (no result: mABHD4 FP, rCAG binder, LEDGF integ inh, PRMT1 FP inh) | HTRA1 conf 86
CCOC(=O)C1=CCN(S(=O)(=O)c2ccccc2C)C1c1ccc(Br)cc1 (stereo unspecified)	none (no result: DAGLB inh, HTRA1 inh)
C=CCn1c(SCC(=O)c2ccc(O)c(O)c2)nnc1-c1cccc(Cl)c1	HTRA1 inh 56 | HTRA1 conf 73
CCOc1cc(-c2nc(C)c(C(C)=O)n2O)ccc1OCC(=O)Nc1ccccc1	none
C/C=C/c1ccc(OCC(=O)N(C)CC(=O)Nc2ccc(F)cc2)c(OC)c1	none
CCNc1ccc(Br)cc(C(=O)/C=C/c2ccc(Cl)cc2)c1=O	HTRA1 inh 63 (no result: mABHD4 FP, rCAG binder, LEDGF integ inh, PRMT1 FP inh) | HTRA1 conf inactive
Cc1[nH]c2ccccc2c1/C=N\NC(=O)c1ccco1	none

Source: PubChem BioAssay
